ChEMBL document CHEMBL2216753, “Novel 1,4-benzoxazine and 1,4-benzodioxine inhibitors of angiogenesis” (Eur J Med Chem, 2012)
Activity calls are given as the source filed them. No cut-off for these calls is given here.

Key:
HeLa [1] = test: Cytotoxicity against human HeLa cells at 100 uM after 3 days by coulter counter method; format: cell-based; conditions: 72 h
Outline: (§1)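 Cells seeded at 10,000 cells per cm2; after 16 h, fresh medium with test compound added. Cells trypsinized and counted with a Coulter counter on day 4 (BAEC, HeLa, MCF-7) or day 7 (HMEC-1). Cytotoxicity (cell death) was judged after 3 days in culture. HMEC-1 grown in EGM-2 with supplements and growth factors.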

MCF7 [2] = test: Antiproliferative activity against human MCF7 cells after 4 days by coulter counter method; format: functional, cell-based; conditions: MCF7, 96 h
HeLa [3] = test: Antiproliferative activity against human HeLa cells after 4 days by coulter counter method; format: functional, cell-based; conditions: 96 h
[4] = Cytotoxicity against human HMEC1 cells at 100 uM after 3 days by coulter counter method; format: cell-based; conditions: hmec-1, 72 h; outline: as §1
[5] = Antiproliferative activity against human HMEC1 cells after 7 days by coulter counter method; format: functional, cell-based; conditions: HMEC-1, 168 h
[6] = Antiproliferative activity against bovine BAEC cells after 4 days by coulter counter method; format: functional, cell-based; conditions: Bos taurus, 96 h
MCF7 [7] = test: Cytotoxicity against human MCF7 cells at 100 uM after 3 days by coulter counter method; format: cell-based; conditions: mcf7, 72 h; outline: as §1
[8] = Cytotoxicity against bovine BAEC cells at 100 uM after 3 days by coulter counter method; format: cell-based, Bos taurus; conditions: cattle, 72 h; outline: as §1
HMEC-1 = test: Antiangiogenic activity in human HMEC1 cells assessed as inhibition of tube formation after 4 to 6 hrs by matrigel assay; format: functional, cell-based
Outline: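 HMEC-1 (60,000 cells) seeded on matrigel (10 mg/mL) after 30 min gelling at 37 °C, in DMEM containing test compound; after 4–6 h cells photographed and tubes scored 0 (none) to 3 (maximal, like untreated control). Mean ± SD of 2–4 independent experiments; Student t test, p < 0.05 significant.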

[9] = Antimigratory activity against mouse MAEC cell migration at 10 uM after 5 hrs by wound closure assay; format: functional
Outline: (§2)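 Confluent MAEC monolayers wounded with a 1.0-mm wide micropipette tip, then incubated in fresh medium with test compound. Wounds photographed after 5 h and width calculated from digital images. Mean ± SD of 2–4 independent experiments; Student t test, p < 0.05 significant.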

Gallus gallus = organism: Gallus gallus; test: Antiangiogenic activity in chicken embryo chorioallantoic membrane model at 250 nmol/disc after 3 days; format: functional, tissue-based
MCF7 [10] = test: Cytotoxicity against human MCF7 cells at 30 uM after 3 days by coulter counter method; format: cell-based; conditions: mcf7, 72 h; outline: as §1
[11] = Cytotoxicity against human HMEC1 cells at 30 uM after 3 days by coulter counter method; format: cell-based; conditions: hmec-1, 72 h; outline: as §1
[12] = Cytotoxicity against bovine BAEC cells at 30 uM after 3 days by coulter counter method; format: cell-based, Bos taurus; conditions: cattle, 72 h; outline: as §1
MAEC [13] = test: Antimigratory activity against mouse MAEC cell migration after 5 hrs by wound closure assay; format: functional, cell-based; outline: as §2
HeLa [14] = test: Cytotoxicity against human HeLa cells at 30 uM after 3 days by coulter counter method; format: cell-based; conditions: 72 h; outline: as §1
MAEC [15] = test: Antimigratory activity against mouse MAEC cell migration at 30 uM after 5 hrs by wound closure assay; format: functional; outline: as §2

CCOC(=O)CN(Cc1cc(F)cc(F)c1)c1ccc2c(c1)N(C)CC(C)(COc1ccc(C#N)cc1)O2 (configuration not stated)
Activity (HeLa [1]): Toxic | IC50 (MCF7 [2]): > 100 µM | IC50 (HeLa [3]): > 100 µM | Activity [4]: Toxic | IC50 [5]: > 100 µM | IC50 [6]: > 100 µM | Activity (MCF7 [7]): Toxic | Activity [8]: Toxic

CCOC(=O)C(=O)N(Cc1ccc(F)c(F)c1)c1ccc2c(c1)OC(C)(COc1ccc(C(=N)N)cc1)CN2C (configuration not stated)
inhibition (HMEC-1): Dose-dependent effect | Activity (HeLa [1]): Toxic | inhibition at 10 µM [9]: 50% | inhibition (Gallus gallus): Active | IC50 (MCF7 [2]): 5.8 µM | IC50 (HeLa [3]): 11 µM | Activity [4]: Toxic | Activity (MCF7 [10]): Non-toxic | Activity [11]: Non-toxic | IC50 [5]: 6.7 µM | Activity [12]: Non-toxic | IC50 [6]: 4.9 µM | inhibition (MAEC [13]): Dose-dependent effect | Activity (HeLa [14]): Non-toxic | Activity (MCF7 [7]): Toxic | inhibition (MAEC [15]): Active | Activity [8]: Toxic

CN1CC(C)(COc2ccc(C(=N)N)cc2)Oc2cc(N(Cc3cccc(F)c3)C(=O)C(=O)O)ccc21 (configuration not stated)
inhibition (Gallus gallus): inactive

CN1CC(C)(COc2ccc(C(=N)N)cc2)Oc2cc(N(Cc3ccc(F)c(F)c3)C(=O)C(=O)O)ccc21 (configuration not stated)
inhibition (Gallus gallus): inactive

CCOC(=O)C(=O)N(Cc1ccc(F)cc1)c1ccc2c(c1)OC(C)(COc1ccc(C(=N)N)cc1)CN2C (configuration not stated)
inhibition (HMEC-1): Dose-dependent effect | Activity (HeLa [1]): Toxic | inhibition at 10 µM [9]: 50% | inhibition (Gallus gallus): Active | IC50 (MCF7 [2]): 6.3 µM | IC50 (HeLa [3]): 14 µM | Activity [4]: Toxic | Activity (MCF7 [10]): Non-toxic | Activity [11]: Non-toxic | IC50 [5]: 7.6 µM | Activity [12]: Non-toxic | IC50 [6]: 6.9 µM | inhibition (MAEC [13]): Dose-dependent effect | Activity (HeLa [14]): Non-toxic | Activity (MCF7 [7]): Toxic | inhibition (MAEC [15]): Active | Activity [8]: Toxic

CCOC(=O)C(=O)N(Cc1cccc(F)c1)c1ccc2c(c1)OC(C)(COc1ccc(C(=N)N)cc1)CN2C (configuration not stated)
inhibition (HMEC-1): Dose-dependent effect | Activity (HeLa [1]): Toxic | inhibition at 10 µM [9]: 50% | inhibition (Gallus gallus): Active | IC50 (MCF7 [2]): 3.8 µM | IC50 (HeLa [3]): 7.7 µM | Activity [4]: Toxic | Activity (MCF7 [10]): Non-toxic | Activity [11]: Non-toxic | IC50 [5]: 7.9 µM | Activity [12]: Non-toxic | IC50 [6]: 6.5 µM | inhibition (MAEC [13]): Dose-dependent effect | Activity (HeLa [14]): Non-toxic | Activity (MCF7 [7]): Toxic | inhibition (MAEC [15]): Active | Activity [8]: Toxic

CN1CC(C)(COc2ccc(C(=N)N)cc2)Oc2cc(N(CC(=O)O)Cc3ccc(F)c(F)c3)ccc21 (configuration not stated)
inhibition (Gallus gallus): inactive

CN1CC(C)(COc2ccc(C(=N)N)cc2)Oc2ccc(N(CC(=O)O)Cc3ccc(F)cc3)cc21 (configuration not stated)
inhibition (Gallus gallus): inactive

CCOC(=O)C(=O)N(Cc1cccc(F)c1)c1ccc2c(c1)N(C)CC(C)(COc1ccc(C(=N)N)cc1)O2 (configuration not stated)
inhibition (HMEC-1): Dose-dependent effect | inhibition (Gallus gallus): Active | inhibition (MAEC [13]): Dose-dependent effect | inhibition (MAEC [15]): Active

CN1CC(C)(COc2ccc(C(=N)N)cc2)Oc2ccc(N(CC(=O)O)Cc3cccc(F)c3)cc21 (configuration not stated)
inhibition (Gallus gallus): inactive

CN1CC(C)(COc2ccc(C(=N)N)cc2)Oc2ccc(N(Cc3ccc(F)c(F)c3)C(=O)C(=O)O)cc21 (configuration not stated)
inhibition (Gallus gallus): inactive

N=C(N)c1ccc(OCC2COc3cc(N(Cc4ccccc4)C(=O)C(=O)O)ccc3O2)cc1 (configuration not stated)
inhibition (Gallus gallus): inactive | IC50 (HeLa [3]): > 100 µM | IC50 [6]: > 100 µM

CN1CC(C)(COc2ccc(C(=N)N)cc2)Oc2ccc(N(Cc3cccc(F)c3)C(=O)C(=O)O)cc21 (configuration not stated)
inhibition (Gallus gallus): inactive

CCOC(=O)C(=O)N(Cc1cc(F)cc(F)c1)c1ccc2c(c1)N(C)CC(C)(COc1ccc(C(=N)N)cc1)O2 (configuration not stated)
inhibition (HMEC-1): Dose-dependent effect | Activity (HeLa [1]): Toxic | inhibition at 10 µM [9]: 50% | inhibition (Gallus gallus): Active | IC50 (MCF7 [2]): 5.2 µM | IC50 (HeLa [3]): 6.9 µM | Activity [4]: Toxic | Activity (MCF7 [10]): Non-toxic | Activity [11]: Non-toxic | IC50 [5]: 7.8 µM | Activity [12]: Non-toxic | IC50 [6]: 11 µM | inhibition (MAEC [13]): Dose-dependent effect | Activity (HeLa [14]): Non-toxic | Activity (MCF7 [7]): Toxic | inhibition (MAEC [15]): Active | Activity [8]: Toxic

CN1CC(C)(COc2ccc(C(=N)N)cc2)Oc2ccc(N(Cc3cc(F)cc(F)c3)C(=O)C(=O)O)cc21 (configuration not stated)
inhibition (Gallus gallus): inactive

CN1CC(C)(CO)Oc2cc(N(Cc3ccccc3)C(=O)C(=O)O)ccc21 (configuration not stated)
IC50 (HeLa [3]): > 100 µM | IC50 [6]: > 100 µM

CN1CC(C)(COc2ccc(C(=N)N)cc2)Oc2cc(N(Cc3ccc(F)cc3)C(=O)C(=O)O)ccc21 (configuration not stated)
inhibition (Gallus gallus): inactive

Cc1cc(C)c(/C=C2\C(=O)Nc3ccccc32)[nH]1
inhibition (MAEC [13]): Dose-dependent effect

CN1CC(C)(CO)Oc2cc(N(Cc3cc(F)cc(F)c3)C(=O)C(=O)O)ccc21 (configuration not stated)
IC50 (HeLa [3]): > 100 µM | IC50 [6]: > 100 µM

CN1CC(C)(COc2ccc(C(=N)N)cc2)Oc2cc(N(CC(=O)O)Cc3ccc(F)cc3)ccc21 (configuration not stated)
inhibition (Gallus gallus): inactive

CCOC(=O)CN(Cc1cc(F)cc(F)c1)c1ccc2c(c1)OC(C)(COc1ccc(C#N)cc1)CN2C (configuration not stated)
Activity (HeLa [1]): Toxic | IC50 (MCF7 [2]): 54 µM | IC50 (HeLa [3]): > 100 µM | Activity [4]: Toxic | IC50 [5]: 49 µM | IC50 [6]: 25 µM | Activity (MCF7 [7]): Toxic | Activity [8]: Toxic

CCOC(=O)CN(Cc1cccc(F)c1)c1ccc2c(c1)N(C)CC(C)(COc1ccc(C#N)cc1)O2 (configuration not stated)
Activity (HeLa [1]): Toxic | IC50 (MCF7 [2]): > 100 µM | IC50 (HeLa [3]): > 100 µM | Activity [4]: Toxic | IC50 [5]: > 100 µM | IC50 [6]: > 100 µM | inhibition (MAEC [13]): Dose-dependent effect | Activity (MCF7 [7]): Toxic | Activity [8]: Toxic

N=C(N)c1ccc(OCC2COc3ccc(N(Cc4ccccc4)C(=O)C(=O)O)cc3O2)cc1 (configuration not stated)
inhibition (Gallus gallus): inactive | IC50 (HeLa [3]): > 100 µM | IC50 [6]: > 100 µM

CN1CC(C)(COc2ccc(C(=N)N)cc2)Oc2ccc(N(CC(=O)O)Cc3cc(F)cc(F)c3)cc21 (configuration not stated)
inhibition (Gallus gallus): inactive

CN1CC(C)(COc2ccc(C(=N)N)cc2)Oc2cc(N(CC(=O)O)Cc3cc(F)cc(F)c3)ccc21 (configuration not stated)
inhibition (Gallus gallus): inactive

CN1CC(C)(COc2ccc(C(=N)N)cc2)Oc2cc(N(Cc3cc(F)cc(F)c3)C(=O)C(=O)O)ccc21 (configuration not stated)
inhibition (Gallus gallus): inactive

CCOC(=O)CN(Cc1ccc(F)cc1)c1ccc2c(c1)OC(C)(COc1ccc(C#N)cc1)CN2C (configuration not stated)
Activity (HeLa [1]): Toxic | IC50 (MCF7 [2]): > 100 µM | IC50 (HeLa [3]): > 100 µM | Activity [4]: Toxic | IC50 [5]: > 100 µM | IC50 [6]: 50 µM | Activity (MCF7 [7]): Toxic | Activity [8]: Toxic

CN1CC(C)(COc2ccc(C(=N)N)cc2)Oc2ccc(N(CC(=O)O)Cc3ccc(F)c(F)c3)cc21 (configuration not stated)
inhibition (Gallus gallus): inactive

CN1CC(C)(COc2ccc(C(=N)N)cc2)Oc2ccc(N(Cc3ccc(F)cc3)C(=O)C(=O)O)cc21 (configuration not stated)
inhibition (Gallus gallus): inactive

CN1CC(C)(COc2ccc(C(=N)N)cc2)Oc2cc(N(CC(=O)O)Cc3cccc(F)c3)ccc21 (configuration not stated)
inhibition (Gallus gallus): inactive
